ChEMBL document CHEMBL1123918, “Thromboxane synthetase inhibitors and antihypertensive agents. 4. N-[(1H-imidazol-1-yl)alkyl] derivatives of quinazoline-2,4(1H,3H)-diones, quinazolin-4(3H)-ones, and 1,2,3-benzotriazin-4(3H)-ones” (J Med Chem, 1987)
Calls of active or inactive are those of the source. The calls are words filed in the database; no cut-off is given here.

Tests used:
Oryctolagus cuniculus [1] = assay: Tested for inhibition of thromboxane formation in rabbit platelets at 2 hr by administration of 0.3 mg/kg intravenous bolus dose; format: functional
Outline: (§1)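 Rabbits given compound in 0.9% sterile saline IV, as a bolus or by infusion pump. Blood drawn 5 min predose and at 0.5, 1, 2 and 3 h, then clotted 2 h at 37 °C and held 2 h on ice. Serum mixed with indomethacin, stored at -20 °C, and diluted in pH 7.4 phosphate buffer. TXB2 measured by direct RIA.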

Oryctolagus cuniculus [2] = assay: Tested for inhibition of thromboxane formation in rabbit platelets at 3 hr by administration of 10 mg/kg intravenous bolus dose; format: functional; outline: as §1
Oryctolagus cuniculus [3] = assay: Tested for inhibition of thromboxane formation in rabbit platelets at 0.5 hr by administration of 0.3 mg/kg intravenous bolus dose; format: functional; outline: as §1
Oryctolagus cuniculus [4] = assay: Tested for inhibition of thromboxane formation in rabbit platelets at 1.0 hr by administration of 10 mg/kg intravenous bolus dose; format: functional; outline: as §1
[5] = target: T1, Thromboxane-A synthase (Rattus norvegicus) (UniProt P49430); assay: Tested for antihypertensive activity in spontaneously hypertensive rats at 100 mg/kg peroral dosage for 2 days; I is inactive; format: functional, organism-based; set-up: dose 100 mg/kg
T1 sequence (whole entry): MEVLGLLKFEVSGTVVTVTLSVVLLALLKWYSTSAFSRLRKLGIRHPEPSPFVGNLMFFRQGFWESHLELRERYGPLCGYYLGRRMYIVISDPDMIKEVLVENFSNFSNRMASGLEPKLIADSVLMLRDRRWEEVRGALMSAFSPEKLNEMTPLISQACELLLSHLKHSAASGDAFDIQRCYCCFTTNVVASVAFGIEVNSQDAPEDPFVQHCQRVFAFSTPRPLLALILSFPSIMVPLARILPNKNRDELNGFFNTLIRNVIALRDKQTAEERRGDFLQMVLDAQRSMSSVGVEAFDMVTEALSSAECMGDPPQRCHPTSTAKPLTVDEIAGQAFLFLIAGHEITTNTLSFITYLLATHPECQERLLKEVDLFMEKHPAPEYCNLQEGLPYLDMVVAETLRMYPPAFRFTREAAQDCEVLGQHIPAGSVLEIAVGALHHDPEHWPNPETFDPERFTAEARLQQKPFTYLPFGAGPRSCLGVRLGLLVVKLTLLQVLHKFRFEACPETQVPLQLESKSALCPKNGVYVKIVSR
Outline: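 Male 16-week-old Okamoto SHR (mean arterial pressure about 170 mmHg) gavaged with compound suspended in 2% preboiled starch (50 mg/mL) at 100 mg/kg or less, with 0.9% NaCl load 25 mL/kg; identical second dose without saline 24 h later. Mean arterial pressure measured 28 h after first dose; one to three rats per compound.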

Oryctolagus cuniculus [6] = assay: Tested for inhibition of thromboxane formation in rabbit platelets at 1.0 hr by administration of 0.3 mg/kg intravenous bolus dose; format: functional; outline: as §1
Homo sapiens = species on record: Homo sapiens; assay: Tested for inhibition of thromboxane formation in human platelets; format: functional
Outline: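 Platelets from four healthy human volunteers were isolated with a small amount of prostaglandin E1 to prevent aggregation, then treated with compound, standard or vehicle. TXB2 measured by direct RIA. IC50 is read graphically from percent inhibition vs log concentration curves.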

Oryctolagus cuniculus [7] = assay: Tested for inhibition of thromboxane formation in rabbit platelets at 3 hr by administration of 0.3 mg/kg intravenous bolus dose; format: functional; outline: as §1
Oryctolagus cuniculus [8] = assay: Tested for inhibition of thromboxane formation in rabbit platelets at 1.0 hr by administration of 0.1 mg/kg intravenous bolus dose; format: functional; outline: as §1
Oryctolagus cuniculus [9] = assay: Tested for inhibition of thromboxane formation in rabbit platelets at 0.5 hr by administration of 0.5 mg/kg/h perfused dose; format: functional; outline: as §1
Oryctolagus cuniculus [10] = assay: Tested for inhibition of thromboxane formation in rabbit platelets at 1.0 hr by administration of 0.5 mg/kg/h perfused dose; format: functional; outline: as §1
Oryctolagus cuniculus [11] = assay: Tested for inhibition of thromboxane formation in rabbit platelets at 0.5 hr by administration of 0.1 mg/kg intravenous bolus dose; format: functional; outline: as §1
Oryctolagus cuniculus [12] = assay: Tested for inhibition of thromboxane formation in rabbit platelets at 2 hr by administration of 0.1 mg/kg intravenous bolus dose; format: functional; outline: as §1
Oryctolagus cuniculus [13] = assay: Tested for inhibition of thromboxane formation in rabbit platelets at 3 hr by administration of 0.1 mg/kg intravenous bolus dose; format: functional; outline: as §1
Thromboxane-A synthase = target: T2, Thromboxane-A synthase (Rattus norvegicus, UniProt P49430); assay: Tested for inhibition of thromboxane synthetase from spontaneously hypertensive rats
T2 sequence (P49430 whole entry): T1 sequence (whole entry)
Outline: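 Washed SHR platelets in oxygenated Krebs phosphate buffer pH 7.4 (4.5-6.0 X 10^4 platelets/µL) incubated with vehicle or drug 10 min at 37 °C; stopped with ice and citric acid. TXB2 measured by direct RIA. Percent inhibition is relative to vehicle controls after background subtraction. IC50 is read from a plot of inhibition vs log concentration.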

Activity [5] | IC50 (Homo sapiens) [µM] | IC50 (Thromboxane-A synthase) [µM] | Structure (SMILES) | inhibition in vivo at 0.3 mg/kg (Oryctolagus cuniculus [1]) [%] | inhibition in vivo at 10 mg/kg (Oryctolagus cuniculus [2]) [%] | inhibition in vivo at 0.3 mg/kg (Oryctolagus cuniculus [3]) [%] | inhibition in vivo at 10 mg/kg (Oryctolagus cuniculus [4]) [%] | inhibition in vivo at 0.3 mg/kg (Oryctolagus cuniculus [6]) [%] | inhibition in vivo at 0.3 mg/kg (Oryctolagus cuniculus [7]) [%] | inhibition in vivo at 0.1 mg/kg (Oryctolagus cuniculus [8]) [%] | inhibition in vivo at 0.5 mg/kg/h (Oryctolagus cuniculus [9]) [%] | inhibition in vivo at 0.5 mg/kg (Oryctolagus cuniculus [10]) [%] | inhibition in vivo at 0.1 mg/kg (Oryctolagus cuniculus [11]) [%] | inhibition in vivo at 0.1 mg/kg (Oryctolagus cuniculus [12]) [%] | inhibition in vivo at 0.1 mg/kg (Oryctolagus cuniculus [13]) [%]
inactive | 5.03 | – | O=C(O)c1ccc(OCCn2ccnc2)cc1 [DAZOXIBEN] | 13.6 | 74.5 | 45.9 | 94.7 | 30.1 | 22.8 | – | – | – | – | – | –
– | 0.0212 | – | CC(Cn1ccnc1)Cn1c(=O)[nH]c2cc(Cl)ccc2c1=O (stereo unspecified) | 60.8 | – | 88.9 | – | 82.8 | 53.1 | 62.8 | 95.9 | 98.1 | 73.6 | 39.5 | 46.2
inactive | – | 0.1 | O=c1[nH]c2ccc(Br)cc2c(=O)n1CCCn1ccnc1 | – | – | – | – | – | – | – | – | – | – | – | –
